This is a sample that favours compounds with a hit; in the whole collection about 4.1% have one here.
RGS4 act – RGS4 potentiators or activators, primary screen, cell-based, HEK293 M3R inducible RGS4, calcium flux; carbachol calcium flux Fluo4; hits give low values; 0.92% of 310,000 active; AID 463111, 2010; B-score at 10 µM;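 active means B-score of the integrated calcium signal more than 4 SD below the library mean, with starting fluorescence not abnormally high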;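 further: negative B-score means reduced calcium response which marks RGS4 activation or potentiation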
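test system = HEK293 cells with stable M3R and inducible RGS4 | schedule = recording 10 s baseline at 1 Hz, 100 s post-agonist | technique = Fluo4-AM (2 µM) calcium-flux fluorescence, kinetic read | measure = Agonist-evoked peak-minus-minimum fluorescence over baseline, integrated ratio, B score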
MrgX1 agonist – agonists of human MrgX1 receptor, primary screen, HEK293 cells, Fluo-4 calcium flux; Mas-related G-protein coupled receptor member X1 (Homo sapiens), Q96LB2; Fluo-4 calcium fluorescence, agonist mode; hits give high values; B-score at 10 µM; 0.44% of 310,000 active; AID 588627, 2011;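 active means calcium response B-score plate-corrected fluorescence ratio at least 3 library SD, with starting fluorescence B-score inside 5 SD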
Target sequence (Q96LB2 whole entry, looked up): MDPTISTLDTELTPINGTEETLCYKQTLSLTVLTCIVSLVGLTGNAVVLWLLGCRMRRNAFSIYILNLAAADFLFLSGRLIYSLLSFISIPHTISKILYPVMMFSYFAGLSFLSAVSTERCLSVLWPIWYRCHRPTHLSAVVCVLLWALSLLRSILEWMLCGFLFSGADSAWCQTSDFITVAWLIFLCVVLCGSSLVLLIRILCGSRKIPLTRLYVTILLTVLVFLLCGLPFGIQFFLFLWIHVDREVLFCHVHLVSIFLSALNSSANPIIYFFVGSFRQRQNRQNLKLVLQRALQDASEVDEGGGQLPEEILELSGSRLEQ
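times = overnight plating, then 30 min 37 °C plus 30 min room-temperature dye loading | assay system = stable human MrgX1 HEK293 cell line | input = fifteen thousand cells per well | signal = kinetic calcium dye fluorescence, Fluo-4 NW | dosing = compound delivered in addition one of three | read-out = B-scored fluorescence response ratio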
RGS4 block – RGS4 inhibitors, primary screen, cell-based, HEK293 M3R inducible RGS4, calcium flux. Regulator of G-protein signaling 4 (Homo sapiens), P49798. Fluo-4 calcium flux; hits give high values; triggered by carbachol at its EC20. B-score at 10 µM. 0.45% of 310,000 active;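 active means B-score, a plate-corrected calcium signal, over three deviations above library mean, with baseline fluorescence within five deviations of library mean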;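 further: RGS4 expression induced by doxycycline in cells with stable M3 receptor; B-score is computed from the integrated fluorescence ratio over baseline after carbachol; higher B-score means a larger calcium signal and so more RGS4 inhibition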
Target sequence (P49798 whole entry, looked up): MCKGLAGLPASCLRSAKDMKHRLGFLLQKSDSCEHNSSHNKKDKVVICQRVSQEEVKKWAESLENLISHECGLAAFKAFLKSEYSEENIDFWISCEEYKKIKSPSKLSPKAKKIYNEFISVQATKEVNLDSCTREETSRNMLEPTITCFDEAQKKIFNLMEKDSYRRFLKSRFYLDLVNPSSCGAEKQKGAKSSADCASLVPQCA
MrgX1 PAM – positive allosteric modulators of MrgX1, primary screen, HEK293 cells, Fluo-4 calcium flux; 0.63% of 310,000 active; FDSS; hits give high values; B-score at 10 µM; Mas-related G-protein coupled receptor member X1 (Homo sapiens), Q96LB2; AID 588675, 2011;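 active means plate-corrected calcium response at least 3 library SD above typical, normal starting fluorescence, not activating the receptor alone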;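 further: compound read alongside a low EC10 to EC30 dose of BAM8-22 agonist; peak minus trough fluorescence over baseline measured at the second addition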
Kir21 inh – inhibitors of mouse Kir2.1 inward-rectifier potassium channel; Inward rectifier potassium channel 2 (Mus musculus), P35561; HEK293-Kir2.1, FluxOR thallium flux fluorescence; hits give low values; B-score at 10 µM; 0.85% of 310,000 active; AID 1672, 2009;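 active means fluorescence ratio B-score at or below minus 3 SD of library scores, with starting-brightness B-score within 2 SD, cut at about -4.2 in these data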;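 further: channel flux triggered by added potassium and thallium sulfate stimulus; B-score of peak minus minimum fluorescence over baseline after thallium stimulus; more negative B-score means stronger Kir2.1 block with less thallium influx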
MrgX1 antag – antagonists of human MrgX1 receptor, primary screen, HEK293 cells, Fluo-4 calcium flux | BAM8-22 antagonism; hits give low values | B-score at 10 µM | 1.3% of 310,000 active | AID 588676, 2011;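 active means calcium-response B-score plate-corrected more than 3 library SD below zero, starting fluorescence within 5 deviations, no agonist response on first addition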;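 further: peak minus trough fluorescence over baseline after final BAM8-22 challenge near maximal dose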
* marks the source's active call; other numbers are inactive results; i = inactive; ! = a repeat was not active.

SMILES	RGS4 act	MrgX1 agonist	RGS4 block	MrgX1 PAM	Kir21 inh	MrgX1 antag
CCC/C=C(\CCC)C(NS(=O)(=O)c1ccc(C(F)(F)F)cc1)c1ccccc1 (stereo unspecified)	-8.15*	i	i	i	-0.35	i
Cc1nc2ccccn2c1C(=O)N=Nc1c(O)n(CCC(C)C)c2ccccc12	-7.31*	i	i	i	0.42	i
O=C(O)Cn1cc(/C=c2/sc3nc4ccccc4n3c2=O)c2ccccc21	i	26.8*	i	i	0.03	i
CC1CC(C)CN(C(=O)c2ccccc2Nc2ccc(SC(F)F)cc2)C1 (stereo unspecified)	-7.37*	i	i	i	-2.12	i
C#CCNC(=O)C1=C[C@H](c2ccc(Br)cc2)C[C@H](OCc2ccc(CO)cc2)O1	i	i	i	i	-4.75*	i
Cc1ccc(-c2cc(C(=O)NCc3ccco3)no2)cc1	i	i	i	i	0	i
O=C(CN1C(=O)NC2(CCOc3ccccc32)C1=O)Nc1ccc2c(c1)OCCO2 (stereo unspecified)	i	i	i	i	0.33	i
COc1ccc(/C(=C/c2ccc(OC(F)F)c(OC)c2)C(=O)O)cc1OC	i	i	i	i	2.85	-5.76*
COc1ccc(N/N=C(/C(C)=O)N2CCCc3ccccc32)cc1	-7.99*	i	i	i	0.98	i
O=C(Cc1ccc(Br)cc1)Nc1ccccc1Sc1ccccc1	i	i	i	i	0.36	i
CN(CCCCOc1ccc(F)cc1)Cc1ccccc1	i	i	i	i	-0.01	i
COC(=O)CCC(=O)OC1(C)C(=O)C2=CN(CCCOC(C)C)C(c3ccc(OC)cc3)=CC2=C(Br)C1=O (stereo unspecified)	i	i	i	i	1.05	i
CCOC(=O)C(CSCC(=O)c1ccc(Cl)cc1)NC(=O)OC(C)(C)C (stereo unspecified)	i	i	i	i	-5.67*	i
Cc1c(NC(=S)N/N=C/c2ccc(Br)cc2)c(=O)n(-c2ccccc2)n1C	i	i	i	i	0.38	i
NNc1nc2sc3c(c2c(=O)n1Cc1ccccc1)CCC3	i	i	i	i	1.24	i
Cn1ccnc1C1CCCCN1C(=O)c1cc(COc2ccc(F)cc2Cl)on1 (stereo unspecified)	-7.44*	i	i	i	-0.3	i
C(C#CCCCCCCCCC[n+]1ccccc1)#CCCCCCCCCC[n+]1ccccc1	-12.2*	i	i	i	-14.7*	i
Cc1nnc(N2C(=O)c3oc4ccccc4c(=O)c3C2c2ccco2)s1 (stereo unspecified)	i	i	i	i	0.49	i
Cc1c2cnn(CC(=O)NCCN3CCOCC3)c(=O)c2c(C)n1Cc1ccc(F)cc1	i	i	i	i	-0.29	-5.81*
O=C(C1CCCO1)N1CCN(C(=S)Nc2cc(F)cc(F)c2)CC1 (stereo unspecified)	i	i	i	i	-0.88	i
O=C1c2cccc3c([N+](=O)[O-])ccc(c23)C(=O)N1c1ccccn1	-7.78*	i	i	i	-2.51	i
Cc1cc(NC(NC(=O)c2ccco2)(C(F)(F)F)C(F)(F)F)no1	i	i	i	i	-0.01	i
COc1ccc(C(=O)NC(=S)NCc2cccnc2)cc1[N+](=O)[O-]	i	i	i	i	1.12	i
Nc1c(C(=O)NCCc2ccc(Cl)cc2)sc2ccc(S(=O)(=O)N3CCCCC3)cc12	i	i	8.99*	i	-0.26	i
Cc1cc(C)cc(NC(=O)C(OC(=O)c2ccc([N+](=O)[O-])o2)c2ccccc2)c1 (stereo unspecified)	i	i	i	i	-0.63	-6.63*
SMILES	RGS4 act	MrgX1 agonist	RGS4 block	MrgX1 PAM	Kir21 inh	MrgX1 antag
CCOC(=O)c1c(NC(=O)c2ccc(N3C(=O)[C@@H]4[C@H](C3=O)[C@H]3C=C[C@@H]4C3)cc2)sc2c1CC(C)CC2 (stereo partly specified)	i	i	i	i	0.02	i
O=C(CN1CCCc2ccccc21)NCCc1ccc(F)cc1	i	i	i	i	-6.52*	i
C/C(=N\NC(=O)CC#N)c1cc2ccccc2oc1=O	i	i	i	i	0	i
COc1cc(/C=N/n2cc(-c3ccccc3)[nH]c2=S)cc(OC)c1O	i	i	i	10.9*	0.14	i
Cc1onc(-c2ccccc2)c1C(=O)OCCOc1ccc([N+](=O)[O-])cc1[N+](=O)[O-]	i	i	i	i	-1	i
O=C(O)Cc1cn(Cc2cccc(Cl)c2)c2ccccc12	i	i	i	i	-0.29	i
CSc1ccc2c(c1)C(N1CCN(C)CC1)Cc1ccccc1S2 (stereo unspecified)	-7.38*!	i	i	i	-7.91*	i
O=C(O)c1cc(-c2ccc(Cl)c(Cl)c2)n(-c2ccc(F)cc2)n1	i	i	i	i	0.35	i
CC(C(=O)NN=C(c1ccccc1)c1ccccc1)N1CCOCC1 (stereo unspecified)	i	i	i	i	-0.22	i
CS(=O)(=O)N(CC(=O)NCCC1=CCCCC1)C1CCCCC1	i	i	i	i	0.33	i
CCC(NC(=S)NCc1ccc(F)cc1)c1ccccc1 (stereo unspecified)	i	i	i	i	-7.42*	-5.72*
CCN1CCN(Cc2ccc(NC(=O)c3ccc(C)c(/C=C/c4cnc(Nc5cc(N6CCNCC6)nc(C)n5)cn4)c3)cc2C(F)(F)F)CC1	i	27.3*	i	i	-3.86	i
COC(CNC(=O)CC1C(=O)N(Cc2ccccc2)C(C)c2nc3ccccc3n21)OC (stereo unspecified)	i	i	i	i	-0.32	i
COc1ccc(/C(O)=C2/C(=O)C(=O)N(CCN(C)C)C2c2ccc(OC)c(OC)c2)c(C)c1 (stereo unspecified)	i	i	i	i	0.51	i
CCCn1c(SCC(=O)N2CC(=O)Nc3ccccc32)nc2ccccc21	i	i	i	i	-6.88*	i
O=C(COC(=O)C1(c2ccccc2F)CCCC1)NCc1ccc2c(c1)OCO2	i	i	i	i	-0.64	i
CCOP(=O)(OCC)C(NC(=O)Nc1ccccc1)c1ccccc1 (stereo unspecified)	i	i	i	i	0.71	-4.78*
N#Cc1cn(Cc2ccccc2)c(=O)[nH]c1=O	i	i	i	i	0.59	i
COc1cccc(S(=O)(=O)Nc2cccc(C(=O)N3CCOCC3)c2)c1	-7.52*	i	i	i	1.52	i
